The text below walks through data of ChEMBL document CHEMBL3860061, “A Novel Parkinson's Disease Drug Candidate with Potent Anti-neuroinflammatory Effects through the Src Signaling Pathway” (J Med Chem, 2016).

In data set [1] the target is Proto-oncogene tyrosine-protein kinase Src (Mus musculus, UniProt P05480). Description: Inhibition of Src in mouse BV2 cells assessed as suppression of LPS-induced NO release preincubated for 1 hr followed by LPS addition measured after 24 hrs by Griess assay. The data set is classed as cell-based, BV-2. Put shortly: (§1)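 BV-2 cells in DMEM/10% FBS, plated at 5×10^3 per well. After 24 h, treated at 100, 50, 10, 5, 1 and 0.1 µM; 1 h later LPS 300 ng/mL added. After another 24 h, nitrite in the medium measured by Griess assay.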
Proto-oncogene tyrosine-protein kinase Src, sequence (P05480 2-535 limits assumed): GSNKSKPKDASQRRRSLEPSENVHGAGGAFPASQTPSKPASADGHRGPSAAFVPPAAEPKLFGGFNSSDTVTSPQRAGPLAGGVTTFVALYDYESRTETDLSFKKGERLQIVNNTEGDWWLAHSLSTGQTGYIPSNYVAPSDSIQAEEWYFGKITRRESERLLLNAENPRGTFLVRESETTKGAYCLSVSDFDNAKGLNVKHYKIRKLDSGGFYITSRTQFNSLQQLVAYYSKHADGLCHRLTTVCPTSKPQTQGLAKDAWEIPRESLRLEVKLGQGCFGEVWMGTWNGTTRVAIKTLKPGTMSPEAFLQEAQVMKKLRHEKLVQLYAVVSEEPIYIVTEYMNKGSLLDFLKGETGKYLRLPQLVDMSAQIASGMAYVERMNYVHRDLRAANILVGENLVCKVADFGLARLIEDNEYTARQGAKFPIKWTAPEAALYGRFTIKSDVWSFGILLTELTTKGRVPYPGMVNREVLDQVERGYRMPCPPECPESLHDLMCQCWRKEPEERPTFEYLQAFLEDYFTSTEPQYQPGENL

For data set [2], the target named is Voltage-gated inwardly rectifying potassium channel KCNH2 (Homo sapiens, UniProt Q12809). Description: Inhibition of human ERG by whole cell voltage clamp assay. The method in brief:
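Whole-cell voltage clamp. Internal solution: KCl 130 mM, MgCl2 1 mM, EGTA 5 mM, ATP-Mg 5 mM, HEPES 10 mM, pH 7.2. Bath: NaCl 137, CaCl2 1.8, KCl 4, MgCl2 1, glucose 5, HEPES 10 mM, pH 7.4. From a holding potential of −70 mV, 2-s steps to 50 mV in 10 mV increments every 15 s; tail current recorded on a 2-s step from +50 to −40 mV.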

Data set [3] relates to Mus musculus. Description: Neuroprotective activity in MPTP-induced subacute C57/BL mouse Parkinson's disease model assessed as improvement in motor behavior at 5 to 20 mg/kg […] dosed 30 mins prior to each MPTP injection for 5 days and administered continously for 7 days post last MPTP dose by rotarod test. The data set is classed as functional, organism-based. Put shortly:
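Sub-acute MPTP model (30 mg/kg i.p. × 5 days) in male C57/BL mice. Agent (5–20 mg/kg) or L-DOPA 20 mg/kg given 30 min before each injection and for 7 days after. Rotarod at 14 rpm, up to 120 s, fall latency over three trials 1 h apart. Pole test: 50 cm pole, descent scored 1–5, two trials 1 h apart, pre-trained. n = 15.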

Data set [4] relates to Mus musculus. Description: Increase in dopamine level in striatum of MPTP/probenecid-induced chronic C57/BL mouse Parkinson's disease model at 10 to 20 mg/kg dosed once daily for 7 weeks post 10 doses of MPTP/probenecid for 5 weeks measured after last MPTP/probenecid dose by HPLC analysis. The format is functional, organism-based. Put shortly: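 Chronic model: 10 doses of MPTP·HCl (25 mg/kg s.c.) with probenecid (250 mg/kg i.p.) over 5 weeks. Rotarod-impaired mice then dosed with agent (5–20 mg/kg) or L-DOPA 20 mg/kg daily for 7 weeks. Striatum extracted in 0.6 N perchloric acid with phosphate/citrate/EDTA buffer; dopamine by HPLC, n = 8.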

Data set [5] has as its system Mus musculus. Description: Neuroprotective activity in MPTP/probenecid-induced chronic C57/BL mouse Parkinson's disease model assessed as reversal of decline of TH-positive neuron levels in substantia nigra at 10 to 20 mg/kg dosed once daily for 7 weeks post 10 doses of MPTP/probenecid for 5 weeks measured after last MPTP/probenecid dose by 3,3'-diaminobenzidine staining based light microscopic analysis. The data set is classed as functional, organism-based. The method in brief: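 Male C57/BL mice (22–25 g) received 10 doses of MPTP hydrochloride (25 mg/kg in saline, s.c.) plus probenecid (250 mg/kg in DMSO, i.p.) over 5 weeks. Only mice showing rotarod dysfunction afterwards were used, randomized, and dosed daily for 7 weeks with test agent in 0.5% CMC-Na. Fixed brains were cut at 40 µm; nigral coronal sections were stained with anti-TH, developed with DAB/peroxide, and positive cells counted blind.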

Data set [6] has as its system Mus musculus. Description: Increase in dopamine levels in alpha-syn A53T transgenic B6C3H mouse striatum at 10 to 20 mg/kg dosed once daily for 12 consecutive weeks by HPLC analysis. The data set is classed as functional, organism-based. The method in brief: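 α-syn A53T transgenic B6;C3H mice, dosed from 4 months of age once daily for 12 weeks with agent (5–20 mg/kg) or L-DOPA 20 mg/kg in 0.5% CMC-Na. Striatum sonicated in 0.6 N perchloric acid, phosphate/citrate/EDTA solution added, centrifuged; dopamine by HPLC, n = 8.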

Data set [7] has as its system Mus musculus. Description: Antineuro-inflammatrory activity in alpha-syn A53T transgenic B6C3H mouse assessed as decrease in IL-1beta level in midbrain at 10 to 20 mg/kg dosed once daily for 12 consecutive weeks by ELISA. The format is functional, organism-based. The method in brief: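 Male B6;C3H mice expressing mutant α-syn (A53T), from 4 months old, given agent (5, 10, 20 mg/kg) or L-DOPA 20 mg/kg in 0.5% CMC-Na once daily for 12 weeks. Wild-type controls received vehicle. Midbrain homogenised in non-denaturing lysis buffer with protease inhibitor; IL-1β or TNF-α measured by ELISA, n = 6, mean ± SD.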

In data set [8] the test system is Mus musculus. Description: In vivo inhibition of Src in MPTP/probenecid-induced chronic C57/BL mouse Parkinson's disease model assessed as effect on PTEN expression level in midbrain at 5 to 20 mg/kg dosed once daily for 7 weeks post 10 doses of MPTP/probenecid for 5 weeks by iTRAQ-labelled 2D-LC/MS/MS analysis. The data set is classed as functional, organism-based.

In data set [9] the target is Proto-oncogene tyrosine-protein kinase Src (Rattus norvegicus) (UniProt Q9WUD9). Put plainly: Inhibition of Src in Sprague-Dawley rat primary microglia cells assessed as suppression of LPS-stimulated PTEN phosphorylation at Tyr-240 residue at 10 uM preincubated for 1 hr followed by LPS challenge measured after 3 hrs by Western blot analysis. The method in brief:
(§2)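 Primary microglia from 1-day-old Sprague-Dawley rat brains, grown to confluence 12–14 days, shaken off astroglia (>98% pure). Agent at 10 µM added 1 h before LPS 100 ng/mL. Phosphorylated Src, Akt and PTEN measured 3 h later by Western blot, n = 4.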

Data set [10] has the same target. Description: Inhibition of Src in Sprague-Dawley rat primary microglia cells assessed as suppression of LPS-stimulated Akt phosphorylation at Ser-473 residue at 10 uM preincubated for 1 hr followed by LPS challenge measured after 3 hrs by Western blot analysis. The method in brief:
as §2

Data set [11] shares this target. Description: Inhibition of LPS-induced Src phosphorylation at Tyr-416 residue in Sprague-Dawley rat primary microglia cells at 10 uM preincubated for 1 hr followed by LPS stimulation measured after 3 hrs by Western blot analysis. The method in brief: as §2
In data set [12] the target is Proto-oncogene tyrosine-protein kinase Src (Mus musculus) (UniProt P05480). Put plainly: Inhibition of Src signaling pathway in mouse BV2 cells assessed as suppression of LPS-induced NO release at 0.1 to 100 uM preincubated for 1 hr followed by LPS addition measured after 24 hrs relative to control by Griess assay. The data set is classed as cell-based. The note with it: BV-2. Put shortly: as §1
Proto-oncogene tyrosine-protein kinase Src (Mus musculus), sequence (P05480 2-535 limits assumed): as above

For data set [13], the system named is Mus musculus. Put plainly: Hepatotoxicity in ICR mouse at 250 to 1000 mg/kg administered through oral gavage for 14 consecutive days. The settings on record: in vivo. The format is toxicity, organism-based. The method in brief:
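Mice dosed by oral gavage at 250, 500 and 1000 mg/kg for 14 consecutive days. General condition monitored throughout; liver and kidney clinical chemistry assessed.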

For data set [14], the system named is Mus musculus. Description: In vivo inhibition of Src in MPTP/probenecid-induced chronic C57/BL mouse Parkinson's disease model assessed as effect on NOS1 expression level in midbrain at 5 to 20 mg/kg co-administered with L-DOPA once in a day for 7 weeks post 10 doses of MPTP for 5 weeks by Western blot analysis. The format is functional, organism-based.
In data set [15] the test system is Mus musculus. Put plainly: Effect on ARHGAP21 protein expression level in midbrain of MPTP/probenecid-induced chronic C57/BL mouse Parkinson's disease model at 5 to 20 mg/kg dosed once daily for 7 weeks post 10 doses of MPTP/probenecid for 5 weeks by Western blot analysis. The format is functional, organism-based.

pIC50: −log10 of the molar value. Active and inactive are the calls of the source. The rule behind the calls is not given here.

Proto-oncogene tyrosine-protein kinase Src (Rattus norvegicus), sequence (Q9WUD9 2-536 limits assumed): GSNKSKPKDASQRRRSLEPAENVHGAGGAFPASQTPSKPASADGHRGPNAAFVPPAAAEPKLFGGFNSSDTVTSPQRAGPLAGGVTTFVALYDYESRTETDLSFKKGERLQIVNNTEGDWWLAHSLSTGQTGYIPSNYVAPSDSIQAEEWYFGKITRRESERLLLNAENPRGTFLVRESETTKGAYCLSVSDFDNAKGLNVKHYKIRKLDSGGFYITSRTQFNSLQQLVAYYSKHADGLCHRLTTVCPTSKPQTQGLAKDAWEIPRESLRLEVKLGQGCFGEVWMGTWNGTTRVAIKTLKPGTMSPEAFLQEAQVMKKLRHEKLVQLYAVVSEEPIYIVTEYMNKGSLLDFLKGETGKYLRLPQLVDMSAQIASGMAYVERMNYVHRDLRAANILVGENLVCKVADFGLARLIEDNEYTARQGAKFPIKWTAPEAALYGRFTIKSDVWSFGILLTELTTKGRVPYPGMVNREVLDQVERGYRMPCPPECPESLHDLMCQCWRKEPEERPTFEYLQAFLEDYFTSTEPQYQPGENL
Voltage-gated inwardly rectifying potassium channel KCNH2, sequence (Q12809 whole entry): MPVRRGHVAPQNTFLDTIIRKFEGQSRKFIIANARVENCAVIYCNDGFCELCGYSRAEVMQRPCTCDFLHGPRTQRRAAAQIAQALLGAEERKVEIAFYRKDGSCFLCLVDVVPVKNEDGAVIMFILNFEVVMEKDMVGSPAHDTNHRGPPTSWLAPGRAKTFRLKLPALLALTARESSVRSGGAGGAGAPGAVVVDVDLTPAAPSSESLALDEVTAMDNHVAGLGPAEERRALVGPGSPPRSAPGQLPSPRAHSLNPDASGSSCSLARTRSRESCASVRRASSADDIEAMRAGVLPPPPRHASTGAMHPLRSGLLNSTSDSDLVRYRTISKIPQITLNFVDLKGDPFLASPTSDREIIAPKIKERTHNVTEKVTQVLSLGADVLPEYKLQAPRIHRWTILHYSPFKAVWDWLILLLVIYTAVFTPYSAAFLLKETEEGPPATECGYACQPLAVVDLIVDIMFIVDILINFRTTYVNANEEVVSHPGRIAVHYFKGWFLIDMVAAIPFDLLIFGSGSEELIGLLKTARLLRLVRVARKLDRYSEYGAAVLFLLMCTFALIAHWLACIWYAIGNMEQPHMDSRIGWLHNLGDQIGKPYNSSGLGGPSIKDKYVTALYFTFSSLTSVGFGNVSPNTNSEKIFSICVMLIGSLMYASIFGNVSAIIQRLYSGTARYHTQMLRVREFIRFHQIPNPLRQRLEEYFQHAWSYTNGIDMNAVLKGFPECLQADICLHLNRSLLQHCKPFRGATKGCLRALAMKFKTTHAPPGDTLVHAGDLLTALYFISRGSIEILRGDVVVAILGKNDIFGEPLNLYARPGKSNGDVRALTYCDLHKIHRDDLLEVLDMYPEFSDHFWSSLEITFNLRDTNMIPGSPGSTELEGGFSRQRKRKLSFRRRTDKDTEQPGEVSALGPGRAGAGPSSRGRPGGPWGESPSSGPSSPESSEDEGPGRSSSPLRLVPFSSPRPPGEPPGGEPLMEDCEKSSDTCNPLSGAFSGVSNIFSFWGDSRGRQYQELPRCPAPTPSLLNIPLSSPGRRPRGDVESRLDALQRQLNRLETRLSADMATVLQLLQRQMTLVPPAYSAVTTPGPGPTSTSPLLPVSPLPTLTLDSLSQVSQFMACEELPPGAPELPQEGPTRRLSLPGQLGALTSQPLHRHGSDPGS

Consider `COc1cc(OC)c(CN[C@@H](CO)C(=O)O)c(OC)c1`, for which the pIC50 in data set [1] is 5.18. Moreover, the “inhibition (INH)” value in data set [2] is on record as “Active”. Besides, the result in data set [3], in data set [4], in data set [5], in data set [6], in [7] and in data set [15] was Active. For the same molecule, the inhibition entry in [8], in data set [9], in [10], in data set [11], in data set [12] and in data set [14] was “Active” in each case. Further, the Activity result in data set [13] is “Non-Toxic”.
